Measurements as given in ChEMBL document CHEMBL3763042, “Synthesis, biological evaluation and molecular modeling of a novel series of 7-azaindole based tri-heterocyclic compounds as potent CDK2/Cyclin E inhibitors” (Eur J Med Chem, 2016).

Assays:
[1] = system: K562; assay: Cytotoxicity against human K562 cells assessed as cell viability after 72 hrs by fluorescence microplate reader method; format: functional, cell-based; conditions: K562, 72 h
Method in brief: (§1)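 Cells were exposed to three-fold compound dilutions in triplicate for 72 h. Viability was read after adding Calcein AM, as live-cell fluorescence at 485/538 nm (excitation/emission).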

[2] = system: MCF7; assay: Cytotoxicity against human MCF7 cells assessed as cell viability at 50 uM after 72 hrs by fluorescence microplate reader method; format: functional; conditions: MCF7, 72 h, read-out: Activity
[3] = system: MCF7; assay: Cytotoxicity against human MCF7 cells assessed as cell viability after 72 hrs by fluorescence microplate reader method; format: functional, cell-based; conditions: MCF7, 72 h; method in brief: as §1
[4] = biological target: T1, Cyclin-dependent kinase 2/cyclin E1 (Homo sapiens, UniProt P24941); assay: Inhibition of CDK2/Cyclin E (unknown origin) expressed in baculoviral infected insect Sf9 cells using histone H1 as substrate in presence of [gamma-33P]ATP
[5] = Cytotoxicity against human G361 cells assessed as cell viability after 72 hrs by fluorescence microplate reader method; format: functional, cell-based; conditions: G-361, 72 h; method in brief: as §1
[6] = Cytotoxicity against human G361 cells assessed as cell viability at 50 uM after 72 hrs by fluorescence microplate reader method; format: functional; conditions: G-361, 72 h, read-out: Activity
[7] = system: G-361; assay: Induction of apoptosis in human G361 cells assessed as activation of caspases-3/7 at 50 uM using Ac-DEVD-AMC as substrate after 6 hrs by fluorescence microplate reader method relative to control; format: functional
Method in brief: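 G361 cells were seeded at 20,000 cells/well overnight, then treated with compound for 24 h. A 3x caspase-3/7 buffer (HEPES pH 7.4, NaCl, KCl, MgCl2, EGTA, Nonidet P40, CHAPS, sucrose, DTT, PMSF) containing Ac-DEVD-AMC substrate was added, and plates were incubated at 37 °C. Fluorescence at 346/442 nm was read after 6 h and expressed relative to untreated control.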

[8] = system: K562; assay: Cytotoxicity against human K562 cells assessed as cell viability at 50 uM after 72 hrs by fluorescence microplate reader method; format: functional; conditions: K562, 72 h, read-out: Activity
[9] = biological target: T1, Cyclin-dependent kinase 2/cyclin E1; assay: Inhibition of CDK2/Cyclin E (unknown origin); format: protein-complex assay
[10] = biological target: CDK7/Cyclin H/MNAT1 (Homo sapiens, UniProt P50613); assay: Inhibition of CDK7/Cyclin H/MAT1 (unknown origin) using (YSPTSPS)2KK peptide as substrate in presence of [gamma-33P]ATP; format: protein-complex assay
[11] = biological target: Cyclin-dependent kinase 4/cyclin D1 (Homo sapiens, UniProt P11802); assay: Inhibition of CDK4/Cyclin D1 (unknown origin) using RPPTLSPIPHIPR peptide as substrate in presence of [gamma-33P]ATP; format: protein-complex assay
[12] = biological target: Cyclin-dependent kinase 1/cyclin B1 (Homo sapiens, UniProt P06493); assay: Inhibition of CDK1/Cyclin B (unknown origin) expressed in baculoviral infected insect Sf9 cells using histone H1 as substrate in presence of [gamma-33P]ATP; format: cell-based
[13] = biological target: Cyclin-dependent kinase 5/CDK5 activator 1 (Homo sapiens, UniProt Q00535); assay: Inhibition of CDK5/p35NCK (unknown origin) using histone H1 as substrate in presence of [gamma-33P]ATP; format: protein-complex assay
Chain of Cyclin-dependent kinase 5/CDK5 activator 1 (Q00535 whole entry): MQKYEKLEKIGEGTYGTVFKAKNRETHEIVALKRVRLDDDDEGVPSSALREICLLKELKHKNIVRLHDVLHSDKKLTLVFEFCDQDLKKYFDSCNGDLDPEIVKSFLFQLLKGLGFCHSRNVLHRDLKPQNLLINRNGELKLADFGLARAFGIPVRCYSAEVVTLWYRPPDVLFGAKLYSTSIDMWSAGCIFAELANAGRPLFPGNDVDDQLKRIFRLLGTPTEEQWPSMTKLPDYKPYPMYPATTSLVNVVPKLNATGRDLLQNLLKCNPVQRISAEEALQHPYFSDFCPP
Chain of Cyclin-dependent kinase 5/CDK5 activator 1 (Q15078 whole entry, further chain): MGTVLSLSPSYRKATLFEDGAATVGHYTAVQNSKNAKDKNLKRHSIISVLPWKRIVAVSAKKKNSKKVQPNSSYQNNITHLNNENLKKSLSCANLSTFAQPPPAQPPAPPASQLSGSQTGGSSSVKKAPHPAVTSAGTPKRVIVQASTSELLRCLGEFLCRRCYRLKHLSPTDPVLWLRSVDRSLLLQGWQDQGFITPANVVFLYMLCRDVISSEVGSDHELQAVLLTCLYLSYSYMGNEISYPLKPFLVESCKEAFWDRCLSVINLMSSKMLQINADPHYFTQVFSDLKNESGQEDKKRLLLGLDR

Chain of Cyclin-dependent kinase 1/cyclin B1 (P06493 whole entry): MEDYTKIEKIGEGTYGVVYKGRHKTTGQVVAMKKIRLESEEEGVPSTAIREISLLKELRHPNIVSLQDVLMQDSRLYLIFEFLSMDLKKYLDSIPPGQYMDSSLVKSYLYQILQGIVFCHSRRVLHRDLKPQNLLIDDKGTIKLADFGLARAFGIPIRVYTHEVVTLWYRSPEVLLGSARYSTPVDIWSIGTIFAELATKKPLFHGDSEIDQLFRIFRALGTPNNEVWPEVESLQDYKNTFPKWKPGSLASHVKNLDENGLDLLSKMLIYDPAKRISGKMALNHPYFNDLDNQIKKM
Chain of Cyclin-dependent kinase 1/cyclin B1 (P14635 whole entry, further chain): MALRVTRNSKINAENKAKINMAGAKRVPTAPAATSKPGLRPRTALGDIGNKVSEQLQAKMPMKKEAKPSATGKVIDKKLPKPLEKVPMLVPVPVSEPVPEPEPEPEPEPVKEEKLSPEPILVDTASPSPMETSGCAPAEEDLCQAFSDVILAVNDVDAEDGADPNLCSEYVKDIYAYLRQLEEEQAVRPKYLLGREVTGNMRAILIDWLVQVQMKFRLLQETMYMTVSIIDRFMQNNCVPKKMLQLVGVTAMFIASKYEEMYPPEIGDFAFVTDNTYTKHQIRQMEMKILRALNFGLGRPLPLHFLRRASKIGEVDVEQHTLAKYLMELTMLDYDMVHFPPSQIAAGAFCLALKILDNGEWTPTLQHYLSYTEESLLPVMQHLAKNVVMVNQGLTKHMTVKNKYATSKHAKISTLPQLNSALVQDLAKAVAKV
Chain of CDK7/Cyclin H/MNAT1 (P51946 whole entry): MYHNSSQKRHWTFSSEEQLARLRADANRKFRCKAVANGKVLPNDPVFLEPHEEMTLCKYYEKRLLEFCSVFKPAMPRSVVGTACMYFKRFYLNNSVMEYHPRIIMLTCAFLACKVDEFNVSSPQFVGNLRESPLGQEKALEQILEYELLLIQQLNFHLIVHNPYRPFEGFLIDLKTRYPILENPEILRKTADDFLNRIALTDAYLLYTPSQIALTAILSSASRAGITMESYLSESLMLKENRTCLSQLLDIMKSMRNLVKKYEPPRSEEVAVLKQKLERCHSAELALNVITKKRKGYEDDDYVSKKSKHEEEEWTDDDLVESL
Chain of CDK7/Cyclin H/MNAT1 (P50613 whole entry): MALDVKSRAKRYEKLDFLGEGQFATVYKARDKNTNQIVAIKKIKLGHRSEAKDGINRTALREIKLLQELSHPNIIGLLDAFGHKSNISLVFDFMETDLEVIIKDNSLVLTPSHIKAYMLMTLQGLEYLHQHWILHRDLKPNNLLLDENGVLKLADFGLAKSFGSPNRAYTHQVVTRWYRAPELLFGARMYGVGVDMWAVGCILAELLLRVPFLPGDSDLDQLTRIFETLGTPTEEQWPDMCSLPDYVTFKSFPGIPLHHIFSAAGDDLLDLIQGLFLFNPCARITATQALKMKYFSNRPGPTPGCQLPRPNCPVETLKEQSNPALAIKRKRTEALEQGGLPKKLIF
Chain of CDK7/Cyclin H/MNAT1 (P51948 whole entry, further chain): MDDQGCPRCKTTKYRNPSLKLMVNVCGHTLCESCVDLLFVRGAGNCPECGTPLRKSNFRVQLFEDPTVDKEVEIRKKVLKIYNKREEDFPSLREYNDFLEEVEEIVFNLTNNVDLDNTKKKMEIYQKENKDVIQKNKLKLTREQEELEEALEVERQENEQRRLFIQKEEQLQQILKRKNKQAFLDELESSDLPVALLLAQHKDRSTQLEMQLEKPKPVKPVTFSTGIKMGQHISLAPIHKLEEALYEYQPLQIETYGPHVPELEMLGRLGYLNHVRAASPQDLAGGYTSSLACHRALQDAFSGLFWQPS
Chain of Cyclin-dependent kinase 4/cyclin D1 (P11802 whole entry): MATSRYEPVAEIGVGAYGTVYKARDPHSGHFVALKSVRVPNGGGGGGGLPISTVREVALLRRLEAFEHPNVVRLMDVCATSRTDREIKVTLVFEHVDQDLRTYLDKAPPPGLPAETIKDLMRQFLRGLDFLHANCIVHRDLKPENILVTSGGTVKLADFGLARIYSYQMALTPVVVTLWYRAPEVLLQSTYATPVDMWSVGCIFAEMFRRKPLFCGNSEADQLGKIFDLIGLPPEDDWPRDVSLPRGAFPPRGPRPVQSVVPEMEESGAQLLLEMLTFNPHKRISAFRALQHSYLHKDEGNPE
Chain of Cyclin-dependent kinase 4/cyclin D1 (P24385 whole entry, further chain): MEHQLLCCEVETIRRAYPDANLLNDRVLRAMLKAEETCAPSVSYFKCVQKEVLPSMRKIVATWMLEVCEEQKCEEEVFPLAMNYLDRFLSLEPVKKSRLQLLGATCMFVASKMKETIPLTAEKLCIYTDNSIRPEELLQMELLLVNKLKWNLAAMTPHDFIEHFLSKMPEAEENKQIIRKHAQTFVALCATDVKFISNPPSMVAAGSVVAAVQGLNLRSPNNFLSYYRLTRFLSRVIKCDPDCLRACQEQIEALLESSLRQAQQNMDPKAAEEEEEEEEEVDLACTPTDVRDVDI

Row | IC50 [9] | IC50 [10] | IC50 [11] | IC50 [12] | IC50 [13] | SMILES | IC50 [1] | viability at 50 µM [2] | IC50 [3] | IC50 ([4]; read-out: IC50) | IC50 ([4]; read-out: pIC50 (converted)) | IC50 [5] | viability at 50 µM [6] | fold change (FC) [7] | viability at 50 µM [8]
1 | – | – | – | – | – | O=S(=O)(c1ccccc1)n1c(-c2cn(CCc3c[nH]c4ncccc34)nn2)cc2cccnc21 | > 25 µM | 76.2% | > 25 µM | > 25 µM | 25.1 µM | > 50 µM | 71.1% | 2.1 | 82.7%
2 | – | – | – | – | – | O=S(=O)(c1ccccc1)n1cc(Cn2cc(-c3c[nH]c4ncccc34)nn2)c2cccnc21 | > 25 µM | 78.7% | > 25 µM | 25.8 µM | 25.1 µM | > 50 µM | 86.1% | 7.5 | 73.3%
3 | – | – | – | – | – | O=C(Cn1nncc1-c1cc2cccnc2[nH]1)c1c[nH]c2ncccc12 | > 25 µM | 98% | > 25 µM | 3 µM | 3.16 µM | > 50 µM | 96.3% | 2.2 | 91.1%
4 | – | – | – | – | – | c1cnc2[nH]c(Cn3cc(-c4cc5cccnc5[nH]4)nn3)cc2c1 | > 25 µM | 74.8% | > 25 µM | 1.9 µM | 2 µM | > 50 µM | 90.6% | 1.9 | 97.6%
5 | 10 µM | – | – | – | – | Cc1nc2ccccn2c1-c1ccnc(NC(=O)Nc2ccccc2)n1 | – | – | – | – | – | – | – | – | –
6 | – | – | – | – | – | c1cnc2[nH]cc(CCn3nncc3-c3c[nH]c4ncccc34)c2c1 | > 25 µM | 58% | > 25 µM | 9.1 µM | 10 µM | > 50 µM | 65.7% | 1.9 | 59.2%
7 | 0.00891 µM | – | – | – | – | O=C(NNC(=O)c1ccccc1O)Nc1cccc2c1C(=O)c1c-2n[nH]c1-c1ccc(O)cc1 | – | – | – | – | – | – | – | – | –
8 | 0.0347 µM | – | – | – | – | CC(C)[C@H](CO)Nc1nc(NCc2ccc(Cl)cc2)c2ncn(C(C)C)c2n1 | – | – | – | – | – | – | – | – | –
9 | – | – | – | – | – | c1cnc2[nH]cc(CCn3cc(-c4c[nH]c5ncccc45)nn3)c2c1 | 39.5 µM | 71.4% | 87.1 µM | 7.2 µM | 7.94 µM | 44.2 µM | 53% | 1.2 | 58.6%
10 | – | > 20 µM | 3.16 µM | 3.95 µM | 4.96 µM | COc1ccccc1-c1cc(Nc2cccc(CS(N)(=O)=O)c2)ncn1 | – | – | – | – | – | – | – | – | –
11 | – | – | – | – | – | O=S(=O)(c1ccccc1)n1c(-c2cn(CCCc3c[nH]c4ncccc34)nn2)cc2cccnc21 | > 25 µM | 84.1% | > 25 µM | 18 µM | 20 µM | > 50 µM | 86.8% | 1.8 | 89.2%
12 | 2.88 µM | – | – | – | – | Cn1ccc2ccc3c4[nH]c5cccc(Br)c5c4c4c(c3c21)C(=O)NC4=O | – | – | – | – | – | – | – | – | –
13 | – | – | – | – | – | O=C(CCn1cc(-c2c[nH]c3ncccc23)nn1)c1c[nH]c2ncccc12 | 44.3 µM | 63.5% | 64.7 µM | 17.8 µM | 20 µM | > 50 µM | 61.3% | 4.5 | 65%
14 | – | – | – | – | – | c1cnc2[nH]c(Cn3cc(-c4c[nH]c5ncccc45)nn3)cc2c1 | > 50 µM | 84.5% | 47.4 µM | 18.4 µM | 20 µM | > 50 µM | 88.6% | 2.1 | 81.9%
15 | – | – | – | – | – | O=C(Cn1nncc1-c1c[nH]c2ncccc12)c1c[nH]c2ncccc12 | > 25 µM | 75.2% | > 25 µM | 1.1 µM | 1 µM | > 50 µM | 63% | 2.9 | 76.6%
16 | – | – | – | – | – | c1cnc2[nH]c(-c3cn(CCc4c[nH]c5ncccc45)nn3)cc2c1 | > 50 µM | 63.2% | 58.5 µM | 30 µM | 31.6 µM | > 50 µM | 59.1% | 4.5 | 67.2%
17 | – | – | – | – | – | O=C(CCn1nncc1-c1c[nH]c2ncccc12)c1c[nH]c2ncccc12 | > 25 µM | 77.5% | > 25 µM | 13.4 µM | 12.6 µM | > 50 µM | 78.7% | 3.3 | 73.8%

Row | IC50 [9] | IC50 [10] | IC50 [11] | IC50 [12] | IC50 [13] | SMILES | IC50 [1] | viability at 50 µM [2] | IC50 [3] | IC50 ([4]; read-out: IC50) | IC50 ([4]; read-out: pIC50 (converted)) | IC50 [5] | viability at 50 µM [6] | fold change (FC) [7] | viability at 50 µM [8]
18 | – | – | – | – | – | CC[C@H](CO)Nc1nc(NCc2ccccc2)c2ncn(C(C)C)c2n1 [SELICICLIB] | 30.9 µM | – | 27.2 µM | – | – | 20.8 µM | – | – | –
19 | – | – | – | – | – | Cc1ccc(NC(=O)c2ccc(CN3CCN(C)CC3)cc2)cc1Nc1nccc(-c2cccnc2)n1 [IMATINIB] | 0.73 µM | – | > 10 µM | – | – | – | – | – | –
20 | – | – | – | – | – | c1cnc2[nH]c(-c3cn(CCCc4c[nH]c5ncccc45)nn3)cc2c1 | > 25 µM | 80.5% | > 25 µM | 8.7 µM | 7.94 µM | > 50 µM | 81.8% | 1.9 | 91.5%
21 | – | – | – | – | – | O=C(Cn1cc(-c2ccccc2)nn1)c1c[nH]c2ncccc12 | > 25 µM | 82.8% | > 25 µM | > 50 µM | 100 µM | > 50 µM | 86.8% | 1.5 | 95.9%
22 | 1.02 µM | – | – | – | – | Cc1nc(C)c(-c2ccnc(Nc3ccc(N4CCN(C)CC4)cc3)n2)s1 | – | – | – | – | – | – | – | – | –
23 | – | – | – | – | – | O=C(Cn1cc(-c2cc3cccnc3[nH]2)nn1)c1c[nH]c2ncccc12 | > 25 µM | 84.9% | > 25 µM | 9.2 µM | 10 µM | > 50 µM | 82% | 1.7 | 91.4%
24 | – | – | – | – | – | O=C(CCn1nncc1-c1cc2cccnc2[nH]1)c1c[nH]c2ncccc12 | > 25 µM | – | > 25 µM | 36.1 µM | 31.6 µM | > 50 µM | 62.7% | – | –
25 | 0.038 µM | – | – | – | – | Nc1ccc(CC(=O)Nc2cccc3c2C(=O)c2c-3n[nH]c2-c2ccc(O)cc2)cc1 | – | – | – | – | – | – | – | – | –
26 | – | – | – | – | – | O=S(=O)(c1ccccc1)n1cc(Cn2cc(-c3cc4cccnc4[nH]3)nn2)c2cccnc21 | > 25 µM | 72.6% | > 25 µM | > 25 µM | 25.1 µM | > 50 µM | 76.4% | 1.6 | 90.2%
27 | – | – | – | – | – | c1cnc2[nH]cc(CCCn3nncc3-c3c[nH]c4ncccc34)c2c1 | > 25 µM | 59.9% | > 25 µM | 2.7 µM | 2.51 µM | 33.4 µM | 26.5% | 4.2 | 63.4%
28 | – | – | – | – | – | c1cnc2[nH]c(-c3cnnn3CCc3c[nH]c4ncccc34)cc2c1 | > 25 µM | 74.4% | > 25 µM | 27.6 µM | 25.1 µM | > 50 µM | 69.5% | 2 | 70%
29 | – | – | – | – | – | c1ccc(-c2cn(CCc3c[nH]c4ncccc34)nn2)cc1 | > 50 µM | 65.6% | > 50 µM | > 50 µM | 100 µM | 33.6 µM | 43.3% | 3.1 | 65.7%
30 | – | – | – | – | – | O=C(CCn1cc(-c2cc3cccnc3[nH]2)nn1)c1c[nH]c2ncccc12 | > 25 µM | 41.2% | > 25 µM | 3.6 µM | 3.98 µM | > 50 µM | 62.4% | 1.2 | 75.8%
31 | – | – | – | – | – | c1cnc2[nH]cc(CCCn3cc(-c4c[nH]c5ncccc45)nn3)c2c1 | 66.6 µM | 52% | 60.7 µM | 6.1 µM | 6.31 µM | 36.9 µM | 70% | 3.9 | 72.1%
32 | – | – | – | – | – | O=C(Cn1cc(-c2c[nH]c3ncccc23)nn1)c1c[nH]c2ncccc12 | > 25 µM | 83.5% | > 25 µM | 29.3 µM | 31.6 µM | > 50 µM | 84.1% | 2.2 | 88%
33 | 0.0191 µM | – | – | – | – | NC(=O)C(=O)NNC(=O)Nc1cccc2c1C(=O)c1c-2n[nH]c1-c1ccc(O)cc1 | – | – | – | – | – | – | – | – | –
